Legend:
[1] = Inhibition of recombinant human IL2R/IL2-induced mouse 32D-beta cell proliferation preincubated for 30 mins with protein followed by cell addition measured after 2.5 days by Alamar blue reduction assay
Outline: (§1)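 32Dβ cells (IL-2Rβ/γ) were starved 4 h without cytokine, then 1 × 10^4 cells were cultured 2.5 days with 100 pM RLI or 1.5 nM IL-2. The cytokine was preincubated 30 min with fixed or increasing compound concentrations or vehicle (culture medium, DMSO 0.1% final). Alamar blue was added for 6 h at 37 °C, with fluorescence read at ex 560/em 590 nm. Tested in triplicate; IC50 is the mean of ≥2 independent assays.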

[2] = Inhibition of IL2R/IL2 interaction in human NK92 cells assessed as reduction IL2-induced STAT5 phosphorylation preincubated for 30 mins with IL2 followed by cell addition measured after 1 hr by AlphaScreen assay; type: cell-based
Outline: (§2)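 NK-92 cells were washed and serum-starved overnight, then 2 × 10^5 cells were stimulated at 37 °C for 1 h with IL-15 (50 pM fixed) or IL-2. The cytokine had been preincubated 30 min with increasing compound concentrations or vehicle (PBS, BSA 0.1%, DMSO 0.6% final). Cells were lysed and p-Stat5 read by AlphaScreen SureFire. Duplicates, ≥3 independent experiments. Result is % reduction of the cytokine p-Stat5 response.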

IL15-IL15 receptor [3] = biological target: IL15-IL15 receptor (Homo sapiens, UniProt P40933); assay: Inhibition of IL15R/IL15 interaction in human NK92 cells assessed as reduction of IL15-induced STAT5 phosphorylation preincubated for 30 mins with IL15 followed by cell addition measured after 1 hr by AlphaScreen assay; type: cell-based; outline: as §2
Interleukin-15 = Interleukin-15 (Homo sapiens, UniProt P40933); assay: Binding affinity to recombinant human IL-15 by SPR assay
Outline: (§3)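 SPR on a BIAcore 3000 at 25 °C. Recombinant IL-15, RLI or IL-2 was amine-coupled to CM5 chips, and compounds were flowed over at 100 μM or at increasing concentrations (3.125–100 μM) in PBS or 1% or 5% DMSO. Binding was read as the change in RU, and Kd was derived from direct interaction.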

Interleukin-2 = Interleukin-2 (Homo sapiens, UniProt P60568); assay: Binding affinity to recombinant human IL-2 by SPR assay; outline: as §3
IL15-IL15 receptor [4] = biological target: IL15-IL15 receptor (Homo sapiens, UniProt P40933+Q13261); assay: Inhibition of human IL-15Ralpha-sushi domain/human IL-15-induced mouse 32D-beta cell proliferation preincubated for 30 mins with protein followed by cell addition measured after 2.5 days by Alamar blue reduction assay; outline: as §1
IL15-IL15 receptor (Homo sapiens, UniProt P40933+Q13261), sequence (P40933 whole entry, the tested form may be a part): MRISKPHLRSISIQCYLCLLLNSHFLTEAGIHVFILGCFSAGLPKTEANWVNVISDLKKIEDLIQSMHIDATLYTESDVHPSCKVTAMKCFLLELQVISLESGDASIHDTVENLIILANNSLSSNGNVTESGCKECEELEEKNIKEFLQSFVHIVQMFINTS
IL15-IL15 receptor (Homo sapiens, UniProt P40933+Q13261), sequence (Q13261 whole entry, the tested form may be a part): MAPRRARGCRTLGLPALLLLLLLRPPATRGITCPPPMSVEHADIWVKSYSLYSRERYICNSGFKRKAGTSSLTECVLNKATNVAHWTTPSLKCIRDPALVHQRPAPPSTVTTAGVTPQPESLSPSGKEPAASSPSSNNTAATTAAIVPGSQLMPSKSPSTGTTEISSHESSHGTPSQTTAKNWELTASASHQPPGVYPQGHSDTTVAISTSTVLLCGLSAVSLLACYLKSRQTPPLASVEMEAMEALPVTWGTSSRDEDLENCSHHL

Interleukin-2, sequence (P60568 whole entry, the tested form may be a part): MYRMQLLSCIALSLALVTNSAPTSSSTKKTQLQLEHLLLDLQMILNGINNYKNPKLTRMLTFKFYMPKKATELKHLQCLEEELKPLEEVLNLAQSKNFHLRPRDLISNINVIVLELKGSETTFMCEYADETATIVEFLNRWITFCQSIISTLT
Interleukin-15, sequence (P40933 whole entry): as the sequence (P40933 whole entry, the tested form may be a part) above
IL15-IL15 receptor (Homo sapiens, UniProt P40933), sequence (P40933 whole entry): as the sequence (P40933 whole entry, the tested form may be a part) above
IL15-IL15 receptor (Homo sapiens, UniProt P40933), sequence (Q13261 whole entry, further chain): as the sequence (Q13261 whole entry, the tested form may be a part) above

Row | SMILES | IC50 ([1]; Homo sapiens, read-out: IC50) | IC50 [2] | IC50 (IL15-IL15 receptor [3]) | also measured
1 | Cn1c(Cc2nn(C)c(=O)c3ccccc23)nnc1SCCCCCCCC(=O)Nc1ccc(O)cc1 | > 30000 nM |  |  | 
2 | Cn1c(Cc2nn(C)c(=O)c3ccccc23)nnc1SCCCC(=O)Nc1ccc(Cl)cc1Cl | 11200 nM |  |  | 
3 | CN(C(=O)CSc1nnc(Cc2nn(C)c(=O)c3ccccc23)n1C)c1ccc(Cl)cc1Cl |  |  |  | IC50 [1]: Not Active
4 | Cn1c(Cc2nn(C)c(=O)c3ccccc23)nnc1S(=O)(=O)CCCCCCCC(=O)Nc1ccc(Br)cc1Br | 1600 nM |  |  | 
5 | Cn1c(Cc2nn(C)c(=O)c3ccccc23)nnc1SCCCCCCCCCCC(=O)Nc1ccc(Cl)cc1Cl | 4400 nM | 159 nM | 142 nM | 
6 | Cn1c(Cc2nn(C)c(=O)c3ccccc23)nnc1SCCCCCCCC(=O)NC12CC3CC(CC(C3)C1)C2 | 1800 nM | 152 nM | 210 nM | Kd (Interleukin-15): 78000 nM
7 | COc1ccc(NC(=O)CCCCCCCSc2nnc(Cc3nn(C)c(=O)c4ccccc34)n2C)c(OC)c1 | 900 nM | 162 nM | 205 nM | Kd (Interleukin-2): 27600 nM; Kd (Interleukin-15): 19600 nM
8 | Cn1c(Cc2nn(C)c(=O)c3ccccc23)nnc1SCCCCCCCC(=O)Nc1ccc(I)cc1 | 800 nM |  |  | 
9 | Cn1c(Cc2nn(C)c(=O)c3ccccc23)nnc1SCCCCCCCCCCC(=O)NC12CC3CC(CC(C3)C1)C2 | 4900 nM | 59 nM | 124 nM | Kd (Interleukin-15): 16000 nM
10 | CC(C)Oc1ccc(NC(=O)CCCCCCCSc2nnc(Cc3nn(C)c(=O)c4ccccc34)n2C)cc1 | 600 nM | 89 nM | 93 nM | Kd (Interleukin-15): 20900 nM
11 | CC(C)COc1ccc(NC(=O)CCCCCCCSc2nnc(Cc3nn(C)c(=O)c4ccccc34)n2C)cc1 | 3000 nM | 58 nM | 55 nM | Kd (Interleukin-15): 25000 nM
12 | Cn1c(Cc2nn(C)c(=O)c3ccccc23)nnc1SCc1cn(C23CC4CC(CC(C4)C2)C3)nn1 | 30000 nM |  |  | 
13 | CN(C(=O)CCCCCCCSc1nnc(Cc2nn(C)c(=O)c3ccccc23)n1C)c1ccc(Cl)cc1Cl | 8400 nM |  |  | 
14 | CCOC(=O)c1cccc(NC(=O)CSc2nnc(Cc3nn(C)c(=O)c4ccccc34)n2C)c1 |  |  |  | IC50 [1]: Not Active; IC50 (IL15-IL15 receptor [4]): Not Active
15 | Cn1c(Cc2nn(C)c(=O)c3ccccc23)nnc1SCCCCCCCC(=O)Nc1ccc(F)cc1F | 1000 nM | 76 nM | 110 nM | 
16 | CC(C)Oc1ccc(NC(=O)CSc2nnc(Cc3nn(C)c(=O)c4ccccc34)n2C)cc1 | > 30000 nM |  |  | 
17 | Cn1c(Cc2nn(C)c(=O)c3ccccc23)nnc1SCCCCCC(=O)Nc1ccc(Cl)cc1Cl | 9800 nM |  |  | 
18 | Cn1c(Cc2nn(C)c(=O)c3ccccc23)nnc1SCCCCCCCCCC(=O)Nc1ccc(Cl)cc1Cl | 1600 nM |  |  | 
19 | Cn1c(Cc2nn(C)c(=O)c3ccccc23)nnc1SCCCCCCCC(=O)Nc1ccc(Cl)cc1 | 800 nM |  |  | 
20 | COc1ccc(NC(=O)CSc2nnc(Cc3nn(C)c(=O)c4ccccc34)n2C)cc1 |  |  |  | IC50 [1]: Not Active; IC50 (IL15-IL15 receptor [4]): Not Active
21 | CCCCCCCCCCSc1nnc(Cc2nn(C)c(=O)c3ccccc23)n1C | 10000 nM |  |  | 
22 | Cn1c(Cc2nn(C)c(=O)c3ccccc23)nnc1SCC(=O)Nc1cccc(C(=O)O)c1 |  |  |  | IC50 [1]: Not Active; IC50 (IL15-IL15 receptor [4]): Not Active
23 | Cn1c(Cc2nn(C)c(=O)c3ccccc23)nnc1SCCCCCCCCCCCCCCCC(=O)Nc1ccc(Cl)cc1Cl | 4600 nM |  |  | 
24 | Cn1c(Cc2nn(C)c(=O)c3ccccc23)nnc1SCCCCCCCC(=O)Nc1ccc(Br)cc1Br | 1300 nM | 83 nM | 92 nM | Kd (Interleukin-2): 10000 nM; Kd (Interleukin-15): 11600 nM

Row | SMILES | IC50 ([1]; Homo sapiens, read-out: IC50) | IC50 [2] | IC50 (IL15-IL15 receptor [3]) | also measured
25 | Cn1c(Cc2nn(C)c(=O)c3ccccc23)nnc1SCC(=O)Nc1ccc(O)cc1 |  |  |  | IC50 [1]: Not Active; IC50 (IL15-IL15 receptor [4]): Not Active
26 | Cn1nc(Cc2nnc(SCCCCCCCC(=O)Nc3ccc(Cl)cc3Cl)o2)c2ccccc2c1=O | 800 nM |  |  | 
27 | Cn1c(Cc2nn(C)c(=O)c3ccccc23)nnc1SCCCCCCCC(=O)Nc1ccc(N=[N+]=[N-])cc1 | 1100 nM | 73 nM | 100 nM | Kd (Interleukin-15): 42400 nM
28 | Cn1c(Cc2nn(C)c(=O)c3ccccc23)nnc1SCC(=O)Nc1ccc(F)cc1F |  |  |  | IC50 (IL15-IL15 receptor [4]): Not Active
29 | Cn1nc(Cc2nnc(SCCCCCCCCCCC(=O)Nc3ccc(Cl)cc3Cl)o2)c2ccccc2c1=O | 7500 nM |  |  | 
30 | COc1ccc(NC(=O)CCCCCCCSc2nnc(Cc3nn(C)c(=O)c4ccccc34)n2C)cc1 | 3200 nM | 204 nM | 201 nM | Kd (Interleukin-15): 26000 nM
31 | Cn1c(Cc2nn(C)c(=O)c3ccccc23)nnc1SCCCCCCCC(=O)Nc1ccccc1O | 23000 nM |  |  | 
32 | Cn1c(Cc2nn(C)c(=O)c3ccccc23)nnc1SCC(=O)NC12CC3CC(CC(C3)C1)C2 |  | > 30000 nM | > 30000 nM | IC50 [1]: Not Active; IC50 (IL15-IL15 receptor [4]): Not Active
33 | Cn1c(Cc2nn(C)c(=O)c3ccccc23)nnc1SCCCCCCCC(=O)Nc1cccc2ccccc12 | 1900 nM |  |  | 
34 | COc1ccc(NC(=O)CCCCCCCSc2nnc(Cc3nn(C)c(=O)c4ccccc34)n2C)c(O)c1 | 1000 nM | 226 nM | 360 nM | Kd (Interleukin-2): 12500 nM; Kd (Interleukin-15): 21200 nM
35 | CC(C)COc1ccc(NC(=O)CSc2nnc(Cc3nn(C)c(=O)c4ccccc34)n2C)cc1 | 30000 nM |  |  | 
36 | Cn1c(Cc2nn(C)c(=O)c3ccccc23)nnc1SCCCCCCCCCCC(=O)Nc1cccc2ccccc12 | 8500 nM |  |  | 
37 | CCCOc1ccc(NC(=O)CCCCCCCSc2nnc(Cc3nn(C)c(=O)c4ccccc34)n2C)cc1 | 900 nM | 53 nM | 40 nM | Kd (Interleukin-15): 19000 nM
38 | Cn1c(Cc2nn(C)c(=O)c3ccccc23)nnc1SCc1cn(CCCCC(=O)Nc2ccc(Cl)cc2Cl)nn1 | > 30000 nM |  |  | 
39 | Cn1c(Cc2nn(C)c(=O)c3ccccc23)nnc1SCC(=O)Nc1ccccc1C(=O)O |  |  |  | IC50 [1]: Not Active; IC50 (IL15-IL15 receptor [4]): Not Active
40 | CCOC(=O)c1ccccc1NC(=O)CSc1nnc(Cc2nn(C)c(=O)c3ccccc23)n1C | 30000 nM |  |  | 
41 | CCOC(=O)c1cccc(NC(=O)CCCCCCCSc2nnc(Cc3nn(C)c(=O)c4ccccc34)n2C)c1 | 600 nM | 43 nM | 57 nM | Kd (Interleukin-2): 23100 nM; Kd (Interleukin-15): 21800 nM
42 | Cc1ccc(NC(=O)CCCCCCCSc2nnc(Cc3nn(C)c(=O)c4ccccc34)n2C)c(Cl)c1 | 1700 nM | 69 nM | 76 nM | Kd (Interleukin-15): 24100 nM
43 | Cn1c(Cc2nn(C)c(=O)c3ccccc23)nnc1SCC(=O)Nc1ccc(Cl)cc1Cl | 11600 nM | 14100 nM | 9110 nM | Kd (Interleukin-2): 10500 nM; Kd (Interleukin-15): 48400 nM
44 | CCCOc1ccc(NC(=O)CSc2nnc(Cc3nn(C)c(=O)c4ccccc34)n2C)cc1 | > 30000 nM |  |  | 
45 | Cn1c(Cc2nn(C)c(=O)c3ccccc23)nnc1SCCCCCCCC(=O)Nc1ccc(Cl)cc1Cl | 1100 nM | 160 nM | 153 nM | Kd (Interleukin-2): 8000 nM; Kd (Interleukin-15): 19100 nM
46 | Cn1c(Cc2nn(C)c(=O)c3ccccc23)nnc1SCCCCCCCC(=O)Nc1ccc(O)cc1O | 21000 nM |  |  | 
47 | Cn1c(Cc2nn(C)c(=O)c3ccccc23)nnc1SCC(=O)Nc1ccc(I)cc1 |  |  |  | IC50 [1]: Not Active; IC50 (IL15-IL15 receptor [4]): Not Active
